Among the data in ChEMBL document CHEMBL4706486, “Usnic acid derivatives as tau-aggregation and neuroinflammation inhibitors” (Eur J Med Chem, 2020) are inhibition, Activity and Time values, retold here.

Active and inactive are the calls of the source. No cut-off for these calls is given here.

The species named for data set [1] is Homo sapiens. Briefly: Inhibition of acetyl-PHF6 amide self-aggregation (unknown origin) in pH 7.4 phosphate buffer at 10 uM and 25 degreeC measured every 1 min for 120 mins under shaking condition by ThT fluorescence assay relative to control. In short, it runs like this:
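AcPHF6 dissolved in HFIP, dried overnight, 1 mM water stock used at once. Final 100 μM peptide, 20 μM ThT, 10 μM compound (≤0.1% DMSO) in 50 mM phosphate buffer pH 7.4, 25 °C. Ex 440/em 490 nm read each minute for 120 min, 10 s shaking (400 rpm) before each read. Inhibition from mean signal at 50–60 min; ≥3 wells; mean ± SD of three experiments; DMSO negative control.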

The species named for data set [2] is Homo sapiens. The data set can be described thus: Inhibition of acetyl-PHF6 amide self-aggregation (unknown origin) in pH 7.4 phosphate buffer assessed as decrease in absorbance intensity at 10 uM and 25 degreeC measured immediately after 10 sec vibration per minute for 120 mins under shaking condition by circular dichroism spectroscopy. In short, it runs like this:
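Fresh samples of 100 μM AcPHF6 with 10 μM compound (≤0.1% DMSO) in 50 mM phosphate buffer pH 7.4. 10 s vibration per minute at 25 °C over 120 min. Spectra 260–200 nm, 1 mm quartz cell, 1 nm bandwidth, 50 nm/min scan. Solvent and compound contributions subtracted, converted to Δε per residue, Savitzky-Golay smoothed.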
(CD spectra are sensitive to the conformation of chiral molecules.)

For data set [3], the species on record is Homo sapiens. Briefly: Inhibition of acetyl-PHF6 amide self-aggregation (unknown origin) in pH 7.4 phosphate buffer assessed as absence of fibrillar material at 20 uM and 25 degreeC measured after 10 mins by phosphotungstic acid staining based TEM analysis.
The species named for data set [4] is Homo sapiens. Briefly: Inhibition of acetyl-PHF6 amide self-aggregation (unknown origin) in pH 7.4 phosphate buffer assessed as appearance of dot like structure with <5 nm at 20 uM and 25 degreeC measured after 10 mins by phosphotungstic acid staining based TEM analysis.
Data set [5] deals with Microtubule-associated protein tau (Homo sapiens) (UniProt P10636). Briefly: Inhibition of heparin-induced recombinant full length His-tagged 2N4R tau self-aggregation (unknown origin) expressed in Escherichia coli BL21 (DE3) at 10 uM measured after 6 mins by ThT fluorescence assay. In short, it runs like this: (§1)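 His-tagged full-length 2N4R tau from E. coli BL21(DE3) (pET-28a, 1 mM IPTG, 37 °C), BCA-quantified, stored −80 °C. 10 μM tau with 10 μM compound and 1 mM DTT in 1× PBS at 37 °C, aggregation started with 10 μM heparin (MW 6117), 10 μM ThT. Ex 440/em 490 nm, read every 4 min with 2 min shaking (600 rpm) before reading.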
Chain of Microtubule-associated protein tau (Homo sapiens) (P10636 whole entry): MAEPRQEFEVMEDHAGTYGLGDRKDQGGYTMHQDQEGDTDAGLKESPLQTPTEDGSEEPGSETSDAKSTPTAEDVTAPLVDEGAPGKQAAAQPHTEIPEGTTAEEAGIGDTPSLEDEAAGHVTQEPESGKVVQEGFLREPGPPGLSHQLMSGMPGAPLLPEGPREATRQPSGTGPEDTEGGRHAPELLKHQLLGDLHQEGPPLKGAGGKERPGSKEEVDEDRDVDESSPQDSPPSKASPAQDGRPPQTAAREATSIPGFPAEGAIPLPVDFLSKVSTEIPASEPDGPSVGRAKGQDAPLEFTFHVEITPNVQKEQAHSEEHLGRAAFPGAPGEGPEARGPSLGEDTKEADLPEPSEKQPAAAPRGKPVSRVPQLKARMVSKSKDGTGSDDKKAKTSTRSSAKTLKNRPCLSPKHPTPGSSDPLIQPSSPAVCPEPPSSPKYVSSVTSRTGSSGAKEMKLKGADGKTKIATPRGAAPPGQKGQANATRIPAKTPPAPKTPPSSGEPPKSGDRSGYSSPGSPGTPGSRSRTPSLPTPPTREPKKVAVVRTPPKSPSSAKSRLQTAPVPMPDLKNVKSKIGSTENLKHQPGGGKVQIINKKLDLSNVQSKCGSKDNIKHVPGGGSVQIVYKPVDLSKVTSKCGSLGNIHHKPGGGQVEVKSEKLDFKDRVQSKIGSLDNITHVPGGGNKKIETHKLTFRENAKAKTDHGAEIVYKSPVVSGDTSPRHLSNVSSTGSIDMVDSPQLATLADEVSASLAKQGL

For data set [6] the target is unchanged. Briefly: Inhibition of heparin-induced recombinant full length His-tagged 2N4R tau self-aggregation (unknown origin) expressed in Escherichia coli BL21 (DE3) assessed as reduction in aggregate formation at 10 uM measured after 6 mins by ThT fluorescence assay relative to control. The gist of the method: as §1
Data set [7] deals with SH-SY5Y. The data set can be described thus: Cytotoxicity against human SH-SY5Y cells assessed as reduction in cell survival at 30 uM measured after 24 hrs by MTT assay. The format is cell-based. In short, it runs like this:
(§2)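 Cells in high-glucose DMEM with 10% FBS, 5% CO₂, 37 °C, seeded 3000–5000/well, exposed to compound 24 h. MTT (0.5 mg/mL) 4 h, formazan dissolved in DMSO, absorbance 570 nm (reference 630 nm). Viability as percent of untreated control; mean ± SD, three independent experiments.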
In general terms: Tetrazolium assays rely on reduction of a dye to a coloured formazan, in cell work by metabolically active cells.

The test system of data set [8] is L02. Briefly: Cytotoxicity against human L02 cells assessed as effect on cell viability at <=40 uM measured after 24 hrs by MTT assay. The format is cell-based. Conditions: l02, 24 h. The gist of the method:
as §2

Data set [9] relates to BV-2. Briefly: Cytotoxicity against mouse BV-2 cells at 20 uM measured after 24 hrs by MTT assay. The format is cell-based. The note with it: bv-2, 24 h. The gist of the method: as §2
Data set [10] has as its system BV-2. The data set can be described thus: Antiinflammatory activity in mouse BV-2 cells assessed as inhibition of LPS-induced NO production at 10 uM pretreated with compound for 1 hr followed by LPS stimulation and measured after 18 hrs by Griess assay relative to control. The format is functional. Conditions: time 19 hrs. In short, it runs like this: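 BV2 microglia grown in high-glucose DMEM with 10% FBS, seeded at 3 × 10^4 cells/well, preincubated with compound 1 h, then LPS (final 1 µg/ml) for 18 h. Supernatant mixed with equal volume Griess reagent, 10 min at 25 °C, absorbance 540 nm. Inhibition = (F_L−F_C)/(F_L−F₀) × 100. Mean ± SD, three independent experiments.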
A general note: Nitrite, measured by Griess reagent, commonly stands in for NO production.

Data set [11] is described as follows: Acute toxicity in Sprague-Dawley rat model of OA-induced dementia assessed as mortality at 5 to 10 mg/kg, ip administered for 7 days. The data set is classed as organism-based. Conditions: in vivo, 168 h, dose 5-10 mg/kg, time 7 day. The gist of the method:
(§3)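 Adult male SD rats (260-280 g), n = 8 per group. Compound given ip at 5 or 10 mg/kg daily for 7 days in saline with 8% DMSO and 1% Tween-80 cosolvent; controls got vehicle. Okadaic acid (300 ng in 1.5 μL saline) then injected stereotaxically into right dorsal hippocampus under isoflurane, and ip dosing continued 7 more days. Body weight recorded throughout; swimming speed recorded in Morris water maze.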

Data set [12] relates to Rattus norvegicus. The data set can be described thus: Cognitive enhancing effect in Sprague-Dawley rat model of OA-induced dementia assessed as average escape latency time to hidden platform at 5 to 10 mg/kg, ip administered for 7 days by Morris water maze test (reference value: 12.5 to 37.2 sec). The format is functional. Conditions: dose 5-10 mg/kg; time 7 day. In short, it runs like this: (§4)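 Male SD rats (n = 8/group), ip dosing at 5 or 10 mg/kg in saline with 8% DMSO and 1% Tween-80 for 7 days, then OA (300 ng in 1.5 μL saline) microinjected into right dorsal hippocampus. Dosing continued 7 days after OA. Morris water maze: 5 training days recording escape latency, distance and swim speed; day-6 probe trial, platform removed, 60 s search, quadrant time and crossings counted. Two-way ANOVA versus model; SEM.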

Data set [13] is described as follows: Toxicity in Sprague-Dawley rat model of OA-induced dementia assessed as effect on swimming speed at 5 to 10 mg/kg, ip administered for 7 days. The format is organism-based. Conditions: in vivo, 168 h, dose 5-10 mg/kg, time 7 day. The gist of the method: as §3
Data set [14] has as its system Rattus norvegicus. Briefly: Cognitive enhancing effect in Sprague-Dawley rat model of OA-induced dementia assessed as increase in time spent in virtual platform quadrant at 10 mg/kg, ip administered for 7 days by Morris water maze test. The format is functional, organism-based. Conditions: time 7.0 day. The gist of the method:
as §4

Data set [15] concerns Rattus norvegicus. Briefly: Cognitive enhancing effect in Sprague-Dawley rat model of OA-induced dementia assessed as increase in number of platform crossing at 10 mg/kg, ip administered for 7 days by Morris water maze test. The format is functional, organism-based. The note with it: time 7.0 day. The gist of the method: as §4
Data set [16] is described as follows: Acute toxicity in Sprague-Dawley rat model of OA-induced dementia assessed as effect on body weight at 5 to 10 mg/kg, ip administered for 14 days. Conditions: in vivo, 336 h.

As to `CC(=O)c1c(O)c(C)c(O)c2c1OC1=Cc3c(c(C)nn3-c3ccc(C(=O)O)cc3)C(=O)[C@@]12C`, the inhibition amounted to 51.7% in data set [1] and 50% in [6]. The inhibition entry in [2], in [3], in data set [4] and in [5] was “Active” in each case. Besides, the Activity entry in data set [7] was “Toxic”; in data set [8] it was “Non-Toxic”; in data set [9] it was “Non-Toxic”; in [11] it was “Non-Toxic”; in data set [13], “Non-Toxic”; in data set [16], “Non-Toxic”. Further, the inhibition at 10 µM in data set [10] was found to be 41%. Further, the Time in data set [12] is listed as 18.5 s. The outcome in data set [14] and in [15] was Active.

By inhibition is commonly meant the relative decrease from the control value, in per cent.
